Screening data from PubChem.
RAM inhibit: inhibitors of the yeast RAM network; S. cerevisiae dse1pr::URA3 reporter, 5-FOA growth OD615, 2 d; analog-sensitive cbk1-as2 kinase mutant strain; inhibition, % at 50 µM; 190,000 compounds, 1.8% hits; AID 868;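 active means inhibition above a set limit, 3 SD over mean compound inhibition, cut at about 8.4% in these data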;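 further: 0% = DMSO-only wells with no growth and 100% = 10 µM 1-NA-PP1 full growth; inhibition rescues growth on 5-FOA so higher OD means more RAM inhibition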
hDAT+cocaine: human DAT dopamine uptake with cocaine, either direction; Q01959; LLC-PK1 hDAT cells, [14C]-dopamine uptake with cocaine IC80; actives deviate in either direction; B-score at 10 µM; 110,000 compounds, 1.3% hits; AID 449768;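 active means Z score or B-score, a plate-position-corrected score, falls beyond the plate's 99.7% confidence bounds, in either direction; inactive means both scores lie inside the 99.7% bounds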;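 further: scored against the spread of the other compound wells on the same plate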
Target sequence (Q01959 whole entry, looked up): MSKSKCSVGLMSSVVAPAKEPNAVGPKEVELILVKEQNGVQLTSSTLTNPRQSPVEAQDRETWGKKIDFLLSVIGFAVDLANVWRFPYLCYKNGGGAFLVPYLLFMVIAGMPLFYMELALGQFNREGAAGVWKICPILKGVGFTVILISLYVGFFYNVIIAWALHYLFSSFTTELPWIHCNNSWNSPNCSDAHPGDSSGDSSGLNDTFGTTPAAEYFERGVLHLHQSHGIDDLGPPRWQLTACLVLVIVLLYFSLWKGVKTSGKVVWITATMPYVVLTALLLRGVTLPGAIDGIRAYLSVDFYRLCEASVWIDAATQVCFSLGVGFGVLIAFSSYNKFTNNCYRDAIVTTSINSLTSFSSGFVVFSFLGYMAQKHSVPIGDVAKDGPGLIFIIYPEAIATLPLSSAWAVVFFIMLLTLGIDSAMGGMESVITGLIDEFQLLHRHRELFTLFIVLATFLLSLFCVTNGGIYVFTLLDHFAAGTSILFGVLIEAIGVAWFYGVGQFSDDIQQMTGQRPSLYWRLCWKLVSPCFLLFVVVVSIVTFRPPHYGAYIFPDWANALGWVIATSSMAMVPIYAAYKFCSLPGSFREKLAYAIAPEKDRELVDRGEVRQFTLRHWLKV
Yeast growth inh: reduces growth of yeast BB579 in restrictive medium; S. cerevisiae BB579 growth, OD615, 48 h; inhibition, % at 10 µM; 140,000 compounds, 0.51% hits; AID 804;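 active means inhibition above a set limit, 3 SD over the mean compound inhibition, cut at about 44% in these data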
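System: DeaD yeast strain BB579; buffer or medium: CSMM-D dextrose restrictive medium; technique: OD at 615 nm; schedule: 4 h cell preincubation, 48 h compound exposure, 30 °C humidified; doses: single 10 µM dose; controls: amphotericin B 10 µg/mL, positive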
WT yeast gro inh: growth inhibition of WT yeast, mitochondrial fusion screen; 190,000 compounds, 2.1% hits; inhibition, % at 10 µM; mitochondrial fusion phenotypic screen, WT strain; in the data active means inhibition above about 58%; tested in S. cerevisiae
Yeast lifespan up: extends the lifespan of yeast. S. cerevisiae growth with nicotinamide, OD615; deaD strain in restrictive glucose medium. inhibition of the nicotinamide effect, % at 10 µM. 130,000 compounds, 0.68% hits. AID 775;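 active means inhibition above a set limit, placed 3 SD over the median of all compounds, cut at about 26% in these data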;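 further: 0% = nicotinamide-treated wells and 100% = cells grown without nicotinamide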
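Measured by: optical density (absorbance) at 615 nm; System: modified budding yeast, DeaD strain; Medium: restrictive CSMM-D dextrose medium; Timing: 4 h preincubation then 48 h treatment at 30 °C.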
Measles CPE: protection of cells from measles virus; 140,000 compounds, 1.5% hits; AID 841; Measles virus-infected cells, CPE protection, absorbance; protection (pct of control), % at 4 µM; in the data active means protection mostly above about 24%, no sharp cut-off; inactive means mostly below about 26%
* marks the source's active call; other numbers are inactive results; . = no result shown. Hits are enriched below; roughly 6.1% of the tested compounds scored in any of these assays.

SMILES | RAM inhibit | hDAT+cocaine | Yeast growth inh | WT yeast gro inh | Yeast lifespan up | Measles CPE
CCOC(=O)c1c(C)[nH]c(C)c1C(=O)CSc1nnc(-c2ccncc2)n1C | 0 | . | -13 | 65* | -11 | 1
COc1ccc(C)cc1NC(=O)CNC(=O)Cn1ccc2ccccc2c1=O | 0 | -9* | -14 | -4 | -8 | 20
COc1ccc(N2CC(C(=O)Nc3ccccc3C(=O)NCc3ccco3)CC2=O)cc1 (stereo not given) | 3 | -0.15 | -1 | -11 | -6 | 35*
CCC1=NN2C(=N)/C(=C\c3cccn3-c3ccc(C)cc3C)C(=O)N=C2S1 | 4 | . | . | 84* | . | .
CC[n+]1c(-c2ccccc2)csc1Nc1c(C)n(C)n(-c2ccccc2)c1=O | 0 | . | -40 | -6 | 2 | 6
COC(C[C@@H](O)[C@@H](C)[C@@H](O)COCc1ccccc1)OC | . | -0.5 | . | . | . | .
C=CCn1c(COc2cc(C)ccc2C(C)C)nnc1SCC(=O)c1c(N)n(C)c(=O)n(C)c1=O | -1 | . | -7 | -3 | 4 | 5
CC(C)(C)NC(=O)C(c1c[nH]c2ccccc12)N(C(=O)Cn1nnc(-c2ccc(Cl)cc2)n1)c1ccccc1F (stereo not given) | 4 | . | -41 | 29 | -3 | 8
COc1ccc(-c2n[nH]c(C)c2-c2ccc(Cl)cc2)c(O)c1 | 0 | 0.26 | 100* | 49 | -17 | 1
Cc1ccccc1NC(=O)CC(O)(C(F)(F)F)C(F)(F)F | 1 | -1.3 | -20 | -8 | 32* | 12
CCOC(=O)CSc1nnc2n(C3CCCCC3)c(=O)c3c4c(sc3n12)CCCC4 | 3 | 0.11 | -53 | 1 | -6 | 4
COc1cccc(N=C2CC(C)(C)CC(=O)/C2=C(/O)c2ccccc2)c1 | 1 | . | . | -4 | . | .
Cc1cccc(NC(=O)c2nc[nH]c2C(=O)N[C@@H](CC(C)C)C(=O)OC(C)(C)C)c1 | . | 2.7* | . | . | . | .
CC1=N/C(=C/c2cccnc2)C(=O)O1 | 0 | . | . | -18 | . | .
COC(=O)CCC(=O)c1oc2ccccc2c1NC(=O)CCCN1C(=O)c2ccccc2C1=O | 8.9* | -0.73 | -40 | 18 | 26 | 6
CCn1ncc(Br)c1C(=O)Nc1cc(C(=O)OC)ccc1C(=O)OC | 8.5* | 0.25 | -39 | 3 | 3 | 8
O=C(COC(=O)Cc1ccc(Cl)cc1)Nc1cc(S(=O)(=O)N2CCOCC2)ccc1N1CCCC1 | 3 | . | -47 | -18 | 5 | 3
O=S(=O)(Nc1nc2ccccc2nc1Cl)c1ccccc1 | 0 | . | -4 | -2 | 30* | 19
C=CCN1C(=O)/C(=C\c2ccc(Oc3nc(N4CCOCC4)nc(N4CCOCC4)n3)c(OC)c2)SC1=S | 4 | . | . | -5 | . | .
COc1ccc(C2NC(=O)c3sc4nc(C)c(C(C)=O)c(-c5ccc(Cl)cc5)c4c3N2)cc1 (stereo not given) | 10* | -1.5 | -71 | -9 | -13 | 13
CCN(CC)S(=O)(=O)c1ccc(Cl)c(NC(=O)COc2ccccc2[N+](=O)[O-])c1 | 8.8* | . | -27 | -24 | 7 | 9
NC(=O)c1c(NC(=O)C2c3ccccc3Oc3ccccc32)sc2c1CCCCC2 | 2 | . | -30 | 13 | -4 | 9
Cc1ccc(NC(=S)Nc2cccc3cnccc23)cc1C | 1 | . | . | 59* | . | .
Cc1ccc(OC/C(O)=C(\C#N)c2nc3ccccc3s2)cc1 | 4 | . | -29 | 7 | 28* | 12
O=C(c1ccccc1)N1CN2CN(C(=O)c3ccccc3)CC([N+](=O)[O-])(C2)C1 | 1 | . | -16 | 0 | 11 | 22
SMILES | RAM inhibit | hDAT+cocaine | Yeast growth inh | WT yeast gro inh | Yeast lifespan up | Measles CPE
O=C(O)c1ccccc1-c1nc2ccccc2[nH]1 | -1 | . | . | 2 | . | .
O=C(NCc1ccccn1)c1c(O)c2cccc3c2n(c1=O)CC3 | -1 | 0.4 | 2 | 1 | 2 | 18
CCS(=O)(=O)N1CCC(C(=O)NCc2ccc(F)cc2Cl)CC1 | 2 | -1.2 | -34 | 7 | -4 | 16
COc1ccc(N2CCN(CCNC(=O)c3c(C)cc(=O)oc3C)CC2)cc1 | -1 | -0.063 | -15 | 3 | -7 | 17
CCCCn1c(SCC(=O)N(C)C)nnc1-c1ccncc1 | 0 | . | . | 11 | . | .
O=C(CCCC(=O)N1CCCc2ccccc21)N1CCCc2ccccc21 | 5 | 2.7* | -40 | -2 | 1 | 5
CC(C)=C1C(=O)NN(c2ccc(C)c(Cl)c2)C1=O | 3 | . | -23 | -2 | 45* | 7
CCNc1nc(NCC)n2c(SCC(=O)N3CC4(C)CC3CC(C)(C)C4)nnc2n1 (stereo not given) | 0 | . | -41 | -18 | 0 | 19
